Experimental data as given in article PMC3401020 (Bioorganic & medicinal chemistry, 2011).

Columns and labels:
[1] = NMR stability measurements in wet methanol; type: physicochemical; settings: assay timescale
COX-2 = biological target: T1, COX-2 (Mus musculus, UniProt Q05769); assay: COX-2 inhibition, conversion of [14C]-arachidonic acid to [14C]-prostaglandins; type: biochemical, murine; settings: 25 μM concentration
T1 sequence (Q05769 18-604): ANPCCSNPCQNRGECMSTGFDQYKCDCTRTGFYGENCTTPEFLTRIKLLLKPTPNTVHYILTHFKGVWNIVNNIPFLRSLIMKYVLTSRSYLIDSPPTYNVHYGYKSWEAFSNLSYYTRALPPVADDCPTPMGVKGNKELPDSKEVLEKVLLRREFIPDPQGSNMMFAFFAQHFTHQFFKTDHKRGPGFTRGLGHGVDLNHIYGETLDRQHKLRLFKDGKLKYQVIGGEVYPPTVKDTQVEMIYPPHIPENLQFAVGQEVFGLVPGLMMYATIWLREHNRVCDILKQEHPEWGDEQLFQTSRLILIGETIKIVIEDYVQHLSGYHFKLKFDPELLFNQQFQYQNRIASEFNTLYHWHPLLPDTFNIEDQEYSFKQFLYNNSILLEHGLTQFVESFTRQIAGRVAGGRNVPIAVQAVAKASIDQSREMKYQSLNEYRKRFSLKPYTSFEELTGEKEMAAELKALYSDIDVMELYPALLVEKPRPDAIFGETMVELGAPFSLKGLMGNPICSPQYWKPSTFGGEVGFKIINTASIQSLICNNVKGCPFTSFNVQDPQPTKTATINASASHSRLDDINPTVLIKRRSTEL
Procedure, shortened: (§1)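 Carbaborane esters of indomethacin screened at 25 μM against ovine COX-1 and murine COX-2, measuring conversion of [14C]-arachidonic acid to [14C]-prostaglandins. Reactions were stopped, then substrate consumption was read by thin-layer chromatography.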

COX-1 [2] = biological target: T2, COX-1 (Ovis aries, UniProt P05979); assay: COX-1 inhibition, conversion of [14C]-arachidonic acid to [14C]-prostaglandins; type: biochemical, ovine; settings: 25 μM concentration
T2 sequence (P05979 25-600): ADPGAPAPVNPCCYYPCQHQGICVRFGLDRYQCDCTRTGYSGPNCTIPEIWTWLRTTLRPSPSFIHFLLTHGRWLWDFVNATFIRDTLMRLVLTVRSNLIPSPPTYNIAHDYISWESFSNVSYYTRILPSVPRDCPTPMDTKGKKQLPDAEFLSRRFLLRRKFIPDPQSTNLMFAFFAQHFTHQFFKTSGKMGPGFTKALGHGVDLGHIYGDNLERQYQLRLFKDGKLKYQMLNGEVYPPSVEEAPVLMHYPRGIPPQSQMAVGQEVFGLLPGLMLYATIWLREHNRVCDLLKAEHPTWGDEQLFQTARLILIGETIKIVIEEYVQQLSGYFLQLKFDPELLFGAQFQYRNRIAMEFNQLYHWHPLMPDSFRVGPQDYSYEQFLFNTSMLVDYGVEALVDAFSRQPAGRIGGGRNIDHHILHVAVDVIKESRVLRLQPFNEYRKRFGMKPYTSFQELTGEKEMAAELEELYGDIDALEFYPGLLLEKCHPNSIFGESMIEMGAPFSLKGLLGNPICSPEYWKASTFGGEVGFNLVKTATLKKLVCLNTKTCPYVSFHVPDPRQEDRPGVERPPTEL
Procedure, shortened: as §1

COX-1 [3] = biological target: T2, COX-1; settings: already reported; cited from earlier work

stability in wet methanol (NMR) [1]	COX-2 inhibition in screen (COX-2)	COX-1 inhibition in screen (COX-1 [2])	Compound	IC50 COX-1 (COX-1 [3])
stable	by far the best COX-inhibition	by far the best COX-inhibition	2-{1-[(4-Chlorophenyl)carbonyl]-5-methoxy-2-methyl-1H-indol-3-yl}acetic acid 1-(1,2-dicarba-closo-dodecaboranyl) ester [5o]	
			COc1ccc2c(c1)c(CC(=O)Oc1ccccc1)c(C)n2C(=O)c1ccc(Cl)cc1 [compound 10]	inactive
